# Published values collected from several papers.
# Lines come from different studies, so protocols differ.
# Read-out: cell growth or viability
Compound,cell line,technique,time,notes,IC50 [µM]
COc1cccc(OCCCN)c1-c1cc(Nc2cnc(C#N)cn2)n[nH]1,MB002,,7 days,,0.0263
O=C(N/N=C/c1c(O)ccc2ccccc12)c1cc(-c2ccc3ccccc3c2)n[nH]1,WM278,MTS,72 h,,6.1
CN(C)c1ccc2cc(C(=O)N[C@@H](CCCNC(=N)CCl)C(=O)NCc3ccccc3)ccc2c1,S-180,,48 h,,8.4
CON(C)C(=O)N1N=C(c2cc(F)ccc2F)S[C@@]1(CCCN)c1ccccc1,MB002,,7 days,,0.000967
COc1cc(OC)c(/C=C/S(=O)(=O)Nc2ccc(OC)c(N)c2)c(OC)c1,MES-SA,trypan blue,96 h,,0.004
COc1ccc(COc2cc3oc(=O)c4cc(C(C)O)ccc4c3cc2OC)cc1 (stereo not shown),MB002,,7 days,,> 10
O=C(Nc1nnc(-c2cc3ccccc3[nH]2)s1)c1cc2c([nH]c3ccccc32)c(-c2ccc(F)cc2)n1,BT-474,MTT,72 h,,9.2
O=C(Nc1cccc(CO)c1)c1c[nH]c2ccc(Cl)cc12,SK-N-BE,MTT,,,19
Cn1cnc2c(F)c(Nc3ccc(Br)cc3Cl)c(C(=O)NOCCO)cc21,MB002,,7 days,,> 10
CC(=NN=c1[nH]c(C)c(N=Nc2ccccc2)s1)c1c(O)c2ccccc2oc1=O,human Skin fibroblast,MTT,48 h,,> 100
COc1ccc2c(c1)NC(=O)CN2c1nc(C)nc2c1CCC2,A375/TxR,MTS,,drug-resistant strain,0.0011
C[C@]1(c2nc3c(C(N)=O)cccc3[nH]2)CCCN1,HD-MB03,,7 days,,> 10
CCOC(=O)c1sc(=NN=C(C)c2c(O)c3ccccc3oc2=O)[nH]c1C,human Skin fibroblast,MTT,48 h,,> 100
COc1cccc2c1C(=O)c1c(O)c3c(c(O)c1C2=O)C[C@@](O)(C(=O)CO)C[C@@H]3O[C@H]1C[C@H](N)[C@H](O)[C@H](C)O1,BT-474,MTT,72 h,,1.82
COc1cc(Nc2nccc(-c3cnn4nc(OC)ccc34)n2)cc(C(F)(F)F)c1,NCI-H1563,ATP luminescence,,,> 3
CCn1c(=O)c(-c2ccc(-c3cncs3)cc2Cl)cc2cnc(Nc3ccc(N4CCN(C)CC4)cc3)nc21,CFPAC-1,MTT,24 h,,6.92
COc1cc(-c2nc(C(=O)Nc3nnc(-c4cc5ccccc5n4C)s3)cc3c2[nH]c2ccccc23)cc(OC)c1OC,BT-474,MTT,72 h,,9.15
O=c1[nH]cc(S(=O)(=O)Nc2cccc(-c3nnc(-c4cccc(Cl)c4)o3)c2)c(=O)[nH]1,SK-MES-1,MTT,24 h,,13.9
Oc1ccc(Nc2nc(-c3ccc(Cl)cc3)cs2)cc1,WM278,MTS,48 h,,21.4
CC(C)c1cc(-c2n[nH]c(=O)n2-c2ccc3c(ccn3C)c2)c(O)cc1O,B16-F10,imaging,24 h,,0.321
O=C(Nc1ccccc1CO)c1c[nH]c2ccc(Cl)cc12,SK-N-BE,MTT,,,17
CCn1c(C)c(N=Nc2ccccc2)sc1=NN=C(C)c1c(O)c2ccccc2oc1=O,human Skin fibroblast,MTT,48 h,,> 100
CC1(C)CC[C@]2(C(=O)O)CC[C@]3(C)C(=CC[C@@H]4[C@@]5(C)CC[C@H](O)C(C)(C)[C@@H]5CC[C@]43C)[C@@H]2C1,human Skin fibroblast,MTT,48 h,,63.6
CCn1c(C)c(N=Nc2ccc(C)cc2)sc1=NN=C(C)c1c(O)c2ccccc2oc1=O,human Skin fibroblast,MTT,48 h,,> 100
CC[C@]1(O)C[C@@H]2CN(CCc3c([nH]c4ccccc34)[C@@](C(=O)OC)(c3cc4c(cc3OC)N(C)[C@H]3[C@@](O)(C(=O)OC)[C@H](OC(C)=O)[C@]5(CC)C=CCN6CC[C@]43[C@@H]65)C2)C1,KB 3-1,MTT,,,0.0526
COc1ccc(-c2nc(C(=O)Nc3nnc(-c4cc5ccccc5[nH]4)s3)cc3c2[nH]c2ccccc23)cc1,BT-474,MTT,72 h,,4.09
Cc1cc2c(F)c(Oc3ncnn4cc(OC[C@@H](C)O)c(C)c34)ccc2[nH]1,HD-MB03,,7 days,,> 10
COc1ccc(-c2nc(C(=O)Nc3nnc(-c4cc5ccccc5n4C)s3)cc3c2[nH]c2ccccc23)cc1,BT-474,MTT,72 h,,14.1
CC(=NN=c1scc(C)n1C)c1c(O)c2ccccc2oc1=O,human Skin fibroblast,MTT,48 h,,> 100
CC(C)C[C@H](NC(=O)[C@H](Cc1ccccc1)NC(=O)c1cnccn1)B(O)O,SK-ES1,ATP luminescence,,,0.0087
CC(=NN=c1[nH]c(C)c(N=Nc2ccc(C)cc2)s1)c1c(O)c2ccccc2oc1=O,human Skin fibroblast,MTT,48 h,,> 100
Cc1c(C(=O)Nc2ccc(N3C[C@@H](C)O[C@@H](C)C3)nc2)cccc1-c1ccc(OC(F)(F)F)cc1,MB002,,7 days,,> 10
CC(=NN=C1NC(=O)C(C)S1)c1c(O)c2ccccc2oc1=O (stereo not shown),human Skin fibroblast,MTT,48 h,,> 100
O=C(Nc1nnc(-c2cc3ccccc3[nH]2)s1)c1cc2c([nH]c3ccccc32)c(-c2ccccc2)n1,BT-474,MTT,72 h,,5.68
CS(=O)(=O)c1ccc(C(=O)Nc2ccc(Cl)c(-c3ccccn3)c2)c(Cl)c1,HD-MB03,,7 days,,> 10
CCn1c(C)csc1=NN=C(C)c1c(O)c2ccccc2oc1=O,human Skin fibroblast,MTT,48 h,,> 100
Cc1cc(-c2nc(C(=O)Nc3cc4oc(N5CCOCC5)nc4nc3N3CC[C@@H](O)C3)co2)ccn1,B16-F10,,5 days,,0.55
